Screens (PubChem BioAssay)
In the library only some 3.5% were active in any assay of this set; here they are far more common.
Cneo AK release – causes C. neoformans cell lysis. adenylate kinase release luminescence, 4 h; normalised: neutral wells 0, clomiphene wells 100. AID 651654. 360,000 compounds, 0.2% hits. lysis activity, % at 15 µM;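 active = mean lysis activity across replicates of at least 80%, whatever share of replicates individually reach that level; inactive = mean lysis activity below 80%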
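Material – log-phase Cryptococcus neoformans yeast cells · Input – 5 × 10^6 yeast cells/mL · Medium – fresh YPD growth medium · Doses – single compound concentration per well · Timing – static 4 h at 37 °C with compound, 1 h detection · Detection – adenylate kinase release luminescence · Read-out – signal increase indicating cell lysis · Control set – Clomiphene as positive lysis control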
esBAF inh – blocks esBAF chromatin remodeling in mouse ES cells. Bmi1-luciferase knock-in reporter, 24 h; 100% = twice the neutral-well signal. reporter increase, % at 12.5 µM. 350,000 compounds, 2% hits; in the data active = activation above about 40%; inconclusive = no clear call, values can overlap the other calls;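 also: a rise in the Bmi1 reporter signal indicates esBAF inhibition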
Env fusion inh – HIV envelope-mediated fusion inhibition. HeLa-JRFL Env/CEM21 cell fusion, luciferase. inhibition, % at 12.3 µM. 360,000 compounds, 1.1% hits. AID 651610;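 active = mean replicate inhibition score of at least 50 and every replicate individually at or above 50; inconclusive = only one of the two criteria met; inactive = mean below 50 and not all replicates reaching 50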
Wnt act – activates Wnt/beta-catenin signaling in a reporter cell assay. activator, plate reader. activation, % at 9.35 µM. 300,000 compounds, 1.2% hits; in the data active = activation above about 30%, passing the limit was not always enough; inconclusive = no clear call, values can overlap the other calls
ERAP1 inh – blocks human ERAP1 aminopeptidase activity; inhibition, % at 10.7 µM; Q9NZ08; recombinant ERAP1, Leu-AMC fluorescence, 60 min; AID 652197; 340,000 compounds, 0.15% hits;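 active = mean replicate inhibition of at least 30%, or all replicates individually reaching that 30% level; inactive = mean below 30% and not every replicate reaching it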
Target sequence (Q9NZ08 whole entry, looked up): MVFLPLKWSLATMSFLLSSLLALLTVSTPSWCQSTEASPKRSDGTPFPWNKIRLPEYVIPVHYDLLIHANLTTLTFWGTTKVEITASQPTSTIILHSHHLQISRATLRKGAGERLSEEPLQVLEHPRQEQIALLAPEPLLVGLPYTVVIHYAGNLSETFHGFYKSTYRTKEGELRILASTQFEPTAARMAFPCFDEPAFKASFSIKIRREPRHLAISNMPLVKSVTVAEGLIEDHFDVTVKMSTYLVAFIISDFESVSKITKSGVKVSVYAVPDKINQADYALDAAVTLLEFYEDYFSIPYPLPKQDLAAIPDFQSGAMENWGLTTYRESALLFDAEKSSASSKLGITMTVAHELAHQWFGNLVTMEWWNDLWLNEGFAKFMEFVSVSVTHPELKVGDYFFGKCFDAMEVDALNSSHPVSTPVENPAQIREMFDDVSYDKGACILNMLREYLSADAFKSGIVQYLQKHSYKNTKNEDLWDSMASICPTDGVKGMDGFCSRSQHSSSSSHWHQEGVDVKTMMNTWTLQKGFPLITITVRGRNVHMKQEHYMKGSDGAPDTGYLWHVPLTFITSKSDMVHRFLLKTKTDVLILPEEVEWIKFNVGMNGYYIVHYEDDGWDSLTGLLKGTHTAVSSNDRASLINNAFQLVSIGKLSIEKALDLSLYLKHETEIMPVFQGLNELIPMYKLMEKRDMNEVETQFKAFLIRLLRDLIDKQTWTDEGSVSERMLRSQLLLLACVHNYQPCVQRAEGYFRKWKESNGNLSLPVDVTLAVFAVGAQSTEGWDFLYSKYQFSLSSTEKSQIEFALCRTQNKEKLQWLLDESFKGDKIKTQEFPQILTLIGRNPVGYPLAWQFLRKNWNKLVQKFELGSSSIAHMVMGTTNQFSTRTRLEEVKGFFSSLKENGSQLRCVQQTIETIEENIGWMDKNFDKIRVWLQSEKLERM
MITF act – MITF TRPM1 promoter activation in melanoma cells. SK-MEL-5 TRPM1-promoter luciferase, 24 h; % of positive control, neutral wells = 0. activation, % at 12.5 µM. 300,000 compounds, 0.75% hits;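 active = mean activation of at least 80% with every replicate also reaching 80%; inconclusive = mean reaches 80% but some replicate falls short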
Each line names hits and unclear results; the compound was inactive in the other large screens.

O=C(OCc1nc2ccccc2s1)c1ccc(Br)s1	none (no result: ERAP1 inh)
CCN(CC)CCNC(=O)c1ccc(NC(=O)c2ccc(-n3cncn3)c([N+](=O)[O-])c2)cc1	ERAP1 inh 100 (no result: Cneo AK release, esBAF inh, MITF act)
O=C(NC(Nc1nc2ccc([N+](=O)[O-])cc2s1)(C(F)(F)F)C(F)(F)F)c1ccccc1Cl	none (no result: Cneo AK release, esBAF inh, Wnt act)
O=C(Nc1ccc(Cl)cc1)N[C@H]1CC[C@H](CCNS(=O)(=O)c2ccccc2F)O[C@@H]1CO	none (no result: Wnt act, MITF act)
CCCn1c(C)cc(C(=O)CN2C(=O)c3ccccc3S2(=O)=O)c1C	Env fusion inh 67 (no result: MITF act)
C[C@H]1CN([C@@H](C)CO)C(=O)c2cccc(NC(=O)C3CCCCC3)c2O[C@@H]1CN(C)Cc1ccc(C(=O)O)cc1	none (no result: Env fusion inh, Wnt act, MITF act)
CCOC(=O)c1c(C)nc(-c2ccccc2)nc1N	esBAF inh 50 (no result: Wnt act, ERAP1 inh, MITF act)
CCc1c(C)nc2ncnn2c1Nc1ccc(C(C)=O)cc1	esBAF inh 48 (no result: ERAP1 inh)
CO[C@H]1CN(C)C(=O)c2ccc(NC(=O)C3CCOCC3)cc2OC[C@H](C)N(Cc2cccnc2)C[C@H]1C	none (no result: Env fusion inh, Wnt act, MITF act)
O=C(c1ccccc1F)N1CC(=O)N2[C@H](C1)[C@@H](c1ccc(C#Cc3ccccc3)cc1)[C@@H]2CO	none (no result: Cneo AK release, esBAF inh, Env fusion inh, Wnt act, MITF act)
NC(=O)C1CC(=O)N(c2ccc(OCc3ccc(Cl)cc3Cl)cc2)C1 (stereo unspecified)	none
CC(=O)Nc1ccc(Nc2nc(-c3cc4ccccc4oc3=O)cs2)cc1	esBAF inh 90 (no result: MITF act)
COc1ccc(OCc2cc(C(=O)N[C@H]3CCCCNC3=O)no2)c(Cl)c1	none (no result: esBAF inh)
Cc1ccc(C(=O)Nc2nc3ccc(S(C)(=O)=O)cc3s2)o1	Wnt act 53 (no result: ERAP1 inh, MITF act)
CC1(c2ccccc2)NC(=S)N2C1NC(=S)N2c1ccccc1 (stereo unspecified)	none (no result: esBAF inh, Wnt act, ERAP1 inh)
Cc1cc(/C=C(\C#N)C(=O)NCc2ccco2)c(C)n1C1CCCC1	esBAF inh 53.2, Wnt act 39.4 (no result: ERAP1 inh)
O=C(CCCCCCCC(=O)c1ccccc1)c1ccccc1	none
CCCCC(=O)N1CCN(c2nc3ccc(Cl)cc3s2)CC1	esBAF inh 50.4
O=C(CSc1ccc(F)cc1)Nc1ccc(C2SCCS2)cc1	esBAF inh 45 (no result: MITF act)
Cc1ccc(Cn2ccc(-c3cnc(-c4ccccc4)s3)n2)cc1	esBAF inh 79 (no result: Env fusion inh, Wnt act, ERAP1 inh)
Cc1ccc(NC(=O)C2CCCN2C(=O)c2cccs2)c(C)c1 (stereo unspecified)	ERAP1 inh 55.9
C[C@@H]1CN([C@@H](C)CO)C(=O)c2cc(C#CCN(C)C)cnc2O[C@H]1CN(C)Cc1ccc(-c2ccccc2)cc1	none (no result: Wnt act, MITF act)
COc1ccc(N2C(=S)NC3N2C(=S)NC3(C)c2ccccc2)cc1 (stereo unspecified)	Wnt act 65.0 (no result: Cneo AK release, esBAF inh)
CCOC(=O)CSc1nc2ccccc2c(=O)n1NC(=O)c1ccccc1	Wnt act 38 (no result: ERAP1 inh)
Cc1noc(C)c1NC(=O)N(C)C[C@H]1Oc2ccc(NS(=O)(=O)c3ccccc3)cc2C(=O)N([C@@H](C)CO)C[C@H]1C	none (no result: Wnt act, MITF act)
Cc1noc(C)c1NC(=O)N(C)C[C@H]1Oc2c(NC(=O)NC(C)C)cccc2C(=O)N([C@@H](C)CO)C[C@@H]1C	none (no result: Wnt act, MITF act)
C[C@H](CO)N1C[C@H](C)[C@H](CN(C)Cc2ccc(Cl)c(Cl)c2)Oc2c(NC(=O)CCCCCC(=O)Nc3ccccc3N)cccc2C1=O	none (no result: Cneo AK release, esBAF inh, Env fusion inh, Wnt act, MITF act)
CC(C)C[C@@]12C(=O)N(c3cccc(F)c3)C(=O)N1[C@H](c1ccc(Cl)cc1)[C@@H]1C(=O)N(C3CCCCC3)C(=O)[C@@H]12	Env fusion inh 94.8
Cn1c(NCCc2ccncc2)nc2cc(-c3ccsc3)sc2c1=O	none (no result: MITF act)
O=C(Nc1ccccc1)C(=O)Nc1ccc2c(c1)N(C(=O)C1CC1)CCC2	Wnt act 41.8, MITF act 92.2 (no result: esBAF inh)
C[C@H]1CN([C@@H](C)CO)C(=O)Cc2cc(NC(=O)Nc3cccc4ccccc34)ccc2O[C@H]1CN(C)C(=O)Nc1ccc(C(F)(F)F)cc1	none (no result: Wnt act, MITF act)
O=C(Nc1ccc2c(c1)CCC2)c1ccc(Br)o1	esBAF inh 47.4, Wnt act 41.9 (no result: ERAP1 inh)
CC(C)NC(=O)Nc1ccc2c(c1)C(=O)N([C@@H](C)CO)C[C@H](C)[C@H](CN(C)S(=O)(=O)c1cccs1)OCCCC[C@@H](C)O2	none (no result: Wnt act, MITF act)
